Assay results: PubChem BioAssay
Inconclusive results are not listed.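 How the source made its calls, unless noted: active means viability increase at or above a cutoff of the median across tested compounds plus 3 SD (cut at about 8.5% in these data, passing the limit was not always enough); inconclusive means some gains above the cutoff, reason not given; inactive means the rest.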

What was measured:
[1] = OD615 S. cerevisiae growth inhibition, permissive medium, pilot counter-assay, permissive growth control for S. cerevisiae lifespan shortening project (AID 705;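 active means growth inhibition above 25% in both replicates, a cutoff set 3 SD above the mean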); settings: OD615, 24 h, at 10 µM, hits give high values
Method in brief: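 Material: engineered DeaD yeast; Compound: one dose 10 µM, DMSO 0.25% final; Detection: absorbance (optical density) at 615 nm; Buffer or medium: permissive raffinose/galactose medium; Timing: 24 h exposure, 30 °C.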

[2] = Restrictive medium S. cerevisiae growth inhibition, OD615, pilot screen of yeast lifespan reduction project, restrictive growth control (AID 706;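 active means growth inhibition above a set limit, 3 SD over mean compound inhibition, in both replicates, cut at about 43% in these data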;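 further: modified DeaD lifespan yeast strain shifted to restrictive glucose medium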); settings: OD615, 48 h, at 10 µM, hits give high values
Method in brief: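 Buffer or medium: restrictive glucose medium (CSMM-D); test system: modified S. cerevisiae; doses: single dose of 10 µM compound final, 0.25% DMSO; schedule: 48 h compound exposure at 30 °C; detection: absorbance (optical density) measured at 615 nm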

[3] = viability gain of MRP-1-high H69AR cells under doxorubicin, pilot screen, MRP-1 activator project, CellTiter-Glo, duplicate (AID 807); settings: H69AR viability with doxorubicin, CellTiter-Glo luminescence; at 10 µM; hits give high values;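 further: compound pretreatment 18-22 h then 72 h combined with doxorubicin; 0% = doxorubicin alone and 100% = vehicle without doxorubicin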
[4] = growth suppression of beta-catenin knockout HCT116, pilot screen, human colon tumor cells (AID 823;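 active means cell viability at or below a set limit in both duplicate runs, the limit being the all-compound median minus 4 SD, cut at about 23% in these data, passing the limit was not always enough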;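 further: 0% = wells killed by 20 µM Hyamine and 100% = untreated DMSO cell wells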); settings: CellTiter-Glo, 60 h, at 10 µM, hits give low values
[5] = growth suppression of PTEN-deleted HCT116, pilot screen, cell-based, HCT116 clonal line, CellTiter-Glo (AID 824;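 active means viability at or below 27.92% in each of two runs, the all-compound median minus 4 SD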;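 further: 0% = 20 µM Hyamine control and 100% = vehicle cell control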); settings: 60 h, at 10 µM, hits give low values
[6] = inhibitors of the yeast RAM network, pilot screen, dse1pr::URA3 reporter, 5-FOA selection (AID 869;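 active means inhibition over a set limit, the all-compound mean plus 3 SD, in both replicate runs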;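 further: 0% = DMSO wells with no growth and 100% = 10 µM 1-NA-PP1 with full growth; RAM network block rescues cells from 5-FOA so hits raise OD615 growth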); settings: S. cerevisiae dse1pr::URA3 5-FOA growth, OD615, 2 d; at 10 µM; hits give high values; strain carries analog-sensitive mutant Cbk1 kinase
[7] = RAM signaling pathway blockade in yeast – S. cerevisiae, Pdr1DBD-CYC8 efflux-inhibited sensitized strain, primary screen (AID 1298;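 active means RAM network inhibition above 8.4% in each of two replicates, 3 SD over the compound average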;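 further: 0% = DMSO untreated cells without growth and 100% = 10 µM 1-NA-PP1 full growth; higher means more yeast growth rescued from 5-FOA killing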); settings: S. cerevisiae cbk1-as DSE1-URA3 strain, 5-FOA growth OD615, 2 d; at 50 µM; hits give high values

CCOC(=O)C(CCOc1cccc(CC)c1)C(=O)OCC
inactive: growth inhibition [1] 4.28% | growth inhibition [2] -17.2% | viability increase [3] -2.61% | viability [4] 89.5% | viability [5] 87% | inhibition [6] -0.12% | RAM network inhibition [7] 2.13%

CCOC1OC2C(CO)OC(n3cnc4c(N)ncnc43)C2O1 (configuration not stated)
inactive: growth inhibition [1] 6.12% | growth inhibition [2] 10.6% | viability increase [3] 0.13% | viability [4] 95.1% | viability [5] 96.6% | inhibition [6] 1.5% | RAM network inhibition [7] 1.28%

O=C1Nc2ccccc2C(O)(C(=O)NCc2ccco2)N1c1ccc(Cl)cc1 (configuration not stated)
inactive: growth inhibition [1] -7.58% | growth inhibition [2] -16.5% | viability increase [3] -4.11% | viability [4] 98.6% | viability [5] 94.5% | inhibition [6] 1.98% | RAM network inhibition [7] 4.83%

COc1cccc(NC(=O)CSc2nnc(Cn3c(=O)sc4ccccc43)n2C)c1
inactive: growth inhibition [1] 1.18% | growth inhibition [2] 18.9% | viability increase [3] -2.91% | viability [4] 102% | viability [5] 104% | inhibition [6] 2.37% | RAM network inhibition [7] 4.95%

O=C(O)CCCC(=O)Nc1ccccc1Br
inactive: growth inhibition [1] 9.25% | growth inhibition [2] 10.5% | viability increase [3] -1.61% | viability [4] 104% | viability [5] 94.8% | inhibition [6] 1.11% | RAM network inhibition [7] 2.11%

Cn1c(=O)c2c(SCc3cccnc3)nc(CC(C)(C)C)nc2n(C)c1=O
inactive: growth inhibition [1] 0.2% | growth inhibition [2] -12% | viability increase [3] -6.27% | viability [4] 87.2% | viability [5] 80.9% | inhibition [6] 0.1% | RAM network inhibition [7] 3.24%

O=C(Nc1cnc2ccccc2c1)c1cccnc1
inactive: growth inhibition [1] 4.78% | growth inhibition [2] 0.625% | viability increase [3] -7.98% | viability [4] 103% | viability [5] 103% | inhibition [6] 1.74% | RAM network inhibition [7] -0.15%

C=CCSc1nc2c(c(=O)[nH]1)C(C(C)C)C(C#N)=C(N)O2 (configuration not stated)
inactive: growth inhibition [1] 0.845% | growth inhibition [2] 1.47% | viability increase [3] -2.3% | viability [4] 101% | viability [5] 101% | inhibition [6] 1.75% | RAM network inhibition [7] 1.88%

c1ccc(Nc2nc3ccccc3n3cnnc23)cc1
inactive: growth inhibition [1] -1.27% | growth inhibition [2] 10.2% | viability increase [3] -5.23% | viability [4] 86.1% | viability [5] 84.6% | inhibition [6] 2.09% | RAM network inhibition [7] -0.58%

COC(=O)c1ccc(C2c3c(oc4ccccc4c3=O)C(=O)N2CCCN2CCOCC2)cc1 (configuration not stated)
inactive: growth inhibition [1] -2.57% | growth inhibition [2] -3.54% | viability increase [3] -4.63% | viability [4] 87.6% | viability [5] 82.9% | inhibition [6] 0.54% | RAM network inhibition [7] 0.48%

O=C1c2oc3ccc(Cl)cc3c(=O)c2C(c2ccco2)N1CCN1CCOCC1 (configuration not stated)
inactive: growth inhibition [1] -2.05% | growth inhibition [2] -4.56% | viability increase [3] -5.51% | viability [4] 89.6% | viability [5] 90.4% | inhibition [6] 0.415% | RAM network inhibition [7] -1.88%

COc1ccc(NC(=O)CN(c2cc(C)cc(C)c2)S(=O)(=O)c2c(C)n[nH]c2C)cc1
inactive: growth inhibition [1] -9.19% | growth inhibition [2] -1.92% | viability increase [3] -2.97% | viability [4] 102% | viability [5] 94.6% | inhibition [6] 0.955% | RAM network inhibition [7] 5.46%

CCC1Oc2nc(SC)nnc2-c2ccccc2N1C(=O)c1ccccc1 (configuration not stated)
inactive: growth inhibition [1] -2.41% | growth inhibition [2] -2.26% | viability increase [3] -5.16% | viability [4] 70.6% | viability [5] 58.1% | inhibition [6] 1.03% | RAM network inhibition [7] 3.93%

O=C(Cn1ncc2c(=O)oc3ccccc3c21)N1CCc2ccccc2C1
inactive: growth inhibition [1] -12.5% | growth inhibition [2] -12.7% | viability increase [3] -1.69% | viability [4] 103% | viability [5] 94.7% | inhibition [6] 0.645% | RAM network inhibition [7] -0.07%

CCCOc1ccc(N2C(=O)CC(N3CCN(c4ccccc4F)CC3)C2=O)cc1 (configuration not stated)
inactive: growth inhibition [1] -0.95% | growth inhibition [2] -3.87% | viability increase [3] 1.4% | viability [4] 94.7% | viability [5] 96.4% | inhibition [6] 0.125% | RAM network inhibition [7] 7.05%

CCOC(=O)C1=C(O)CSC1=Nc1ccc(Cl)cc1
inactive: growth inhibition [1] -7.6% | growth inhibition [2] -10.1% | viability increase [3] -1.62% | viability [4] 107% | viability [5] 99.8% | inhibition [6] 1.17% | RAM network inhibition [7] 7.14%

Cc1cc(C)cc(-n2cc3c(=O)n(C)c(=O)n(C)c3c2)c1
inactive: growth inhibition [1] -6.43% | growth inhibition [2] -0.345% | viability increase [3] -1.71% | viability [4] 102% | viability [5] 103% | inhibition [6] 0.155% | RAM network inhibition [7] 2.55%

Cc1ccc(-c2nc3cnccn3c2Nc2ccccc2)o1
inactive: growth inhibition [1] 0.205% | growth inhibition [2] 14.9% | viability increase [3] -0.77% | viability [4] 91.2% | viability [5] 84.3% | inhibition [6] 0.995% | RAM network inhibition [7] 1.9%

Clc1ccc(C=NC23CN4CN(CN(C4)C2)C3)cc1
inactive: growth inhibition [1] 8.77% | growth inhibition [2] 6.34% | viability increase [3] -1.39% | viability [4] 102% | viability [5] 90.3% | inhibition [6] 1.11% | RAM network inhibition [7] 0.19%

N#CCCN1CCN(S(=O)(=O)c2ccc(S(=O)(=O)N3CCOCC3)cc2)CC1
inactive: growth inhibition [1] -6.47% | growth inhibition [2] 4.95% | viability increase [3] 0.97% | viability [4] 95.2% | viability [5] 98.8% | inhibition [6] -0.88% | RAM network inhibition [7] -2.16%

COc1cccc(C2NC(=O)NC(C)=C2C(=O)Nc2ccc(C)cc2)c1OC (configuration not stated)
inactive: growth inhibition [1] -1.23% | growth inhibition [2] -4.83% | viability increase [3] 0.13% | viability [4] 98.5% | viability [5] 99.7% | inhibition [6] 0.455% | RAM network inhibition [7] 6.12%

O=C(Oc1ccccc1)N1CCN(c2ccc(F)cc2)CC1
inactive: growth inhibition [1] -11.1% | growth inhibition [2] -5.32% | viability increase [3] 1.92% | viability [4] 95.8% | viability [5] 85.5% | inhibition [6] 0.665% | RAM network inhibition [7] 5.1%

Clc1cc(NCc2cccs2)ccc1N1CCOCC1
inactive: growth inhibition [1] -13.5% | growth inhibition [2] -6.34% | viability increase [3] -3.46% | viability [4] 78.9% | viability [5] 92% | inhibition [6] 1.17% | RAM network inhibition [7] 4.21%

CCOC(=O)N1CCC(NC(=O)c2ccc(CS(=O)(=O)c3ccccc3C)o2)CC1
inactive: growth inhibition [1] -9.38% | growth inhibition [2] -19.7% | viability increase [3] -0.86% | viability [4] 106% | viability [5] 98.5% | inhibition [6] -0.185% | RAM network inhibition [7] 7.2%

Cn1nnnc1SCc1nc2ccccc2[nH]1
inactive: growth inhibition [1] -7.39% | growth inhibition [2] -5.67% | viability increase [3] 0.69% | viability [4] 101% | viability [5] 102% | inhibition [6] 0.215% | RAM network inhibition [7] 3.43%

Cn1c(=O)[nH]c(=O)c2c1nc(N1CCCCCC1)n2CCSc1nc2ccccc2o1
inactive: growth inhibition [1] -8.05% | growth inhibition [2] -7.14% | viability increase [3] -3.78% | viability [4] 95.4% | viability [5] 91.3% | inhibition [6] 1.73% | RAM network inhibition [7] 3.18%

Cc1cc(N2CCOCC2)nc(NCc2ccccc2)n1
inactive: growth inhibition [1] 3.04% | growth inhibition [2] -5.48% | viability increase [3] -3.86% | viability [4] 72% | viability [5] 64.8% | inhibition [6] 1.17% | RAM network inhibition [7] 4.85%

COc1ccc2c(c1)C(=O)CC(c1ccccc1F)O2 (configuration not stated)
inactive: growth inhibition [1] -12% | growth inhibition [2] -1.22% | viability increase [3] -3.63% | viability [4] 65.4% | viability [5] 74.3% | inhibition [6] 1.22% | RAM network inhibition [7] 5.83%

COc1ccc(NC(C)=O)cc1NC(=O)CSc1nnc(-c2cccnc2)n1C
inactive: growth inhibition [1] -5.75% | growth inhibition [2] -0.47% | viability increase [3] -0.83% | viability [4] 104% | viability [5] 100% | inhibition [6] 0.485% | RAM network inhibition [7] 1.19%

Cc1oc(C(C)(C)C)cc1C(=O)Nc1ccc(C(=O)O)cc1
inactive: growth inhibition [1] 6.25% | growth inhibition [2] -11.5% | viability increase [3] 2.02% | viability [4] 103% | viability [5] 91% | inhibition [6] 0.6% | RAM network inhibition [7] -1.87%

CCOC(=O)NCc1ccc(CNC(=O)OCC)cc1
inactive: growth inhibition [1] -9.67% | growth inhibition [2] 4.35% | viability increase [3] -1.96% | viability [4] 97.1% | viability [5] 90% | inhibition [6] 0.81% | RAM network inhibition [7] 0.57%

Cn1nnnc1SCc1ccc(F)cc1
inactive: growth inhibition [1] -3.69% | growth inhibition [2] -4.48% | viability increase [3] -0.09% | viability [4] 98.1% | viability [5] 108% | inhibition [6] 1.25% | RAM network inhibition [7] 2.61%

CCCN1Cc2cccc(C(=O)Nc3ccc4c(c3)OCCO4)c2C1=O
inactive: growth inhibition [1] 0.22% | growth inhibition [2] -5.64% | viability increase [3] 0.47% | viability [4] 106% | viability [5] 97.2% | inhibition [6] 1.35% | RAM network inhibition [7] 2.75%

COc1ccc(C2C/C(=N\O)C(C)(C)O2)cc1 (configuration not stated)
inactive: growth inhibition [1] -16.5% | growth inhibition [2] -4.77% | viability increase [3] -0.83% | viability [4] 97.1% | viability [5] 93.7% | inhibition [6] 1.06% | RAM network inhibition [7] 3.9%

COC(=O)C(C)Sc1nnc(Cc2cc(=O)[nH]c(=O)[nH]2)n1-c1ccc(Cl)cc1 (configuration not stated)
inactive: growth inhibition [1] -13.7% | growth inhibition [2] -7.63% | viability increase [3] -1.15% | viability [4] 104% | viability [5] 95.6% | inhibition [6] 1.97% | RAM network inhibition [7] 1%

O=C(c1ccc2snnc2c1)N1CCCC1
inactive: growth inhibition [1] -11.3% | growth inhibition [2] -4.86% | viability increase [3] -0.66% | viability [4] 99.7% | viability [5] 94.2% | inhibition [6] 1.14% | RAM network inhibition [7] 4.99%
